Here are results for 56 compounds from PubChem BioAssay AID463104 (Sanford-Burnham Center for Chemical Genomics, 2010).

Screen size: about 330,000 compounds; about 1,100 (0.33%) were called active.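 Rule for the calls: active = versus positive control, 20 µM dose yields 30% or more activation; inactive = the rest.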 What follows is part of a selection rich in actives, with near analogues and random picks from the rest.

A short description of the assay: activators of adaptive XBP1 UPR arm, primary screen, cell-based, CHO-XBP1 luciferase reporter, luminescence, uHTS (AID 463104).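 Note: 100% = tunicamycin at 10 µg/mL and 0% = DMSO only wells.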 Particulars: IRE1-XBP1 UPR activation, at 20 µM, active compounds read high, percent of tunicamycin response, DMSO as zero. An outline of the steps: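 Material: CHO cell line with stable XBP1 luciferase reporter; buffer or medium: F12 medium containing 10% fetal bovine serum; compound: single point, 20 µM final compound, 1% DMSO; incubation: 6 h treatment, 37 °C; measured by: glow luminescence from Steady-Glo reagent; evaluation: activation, % of tunicamycin; control set: tunicamycin high, DMSO low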
On to `Cc1ccc(OCC(=O)Nc2ccc3oc(=O)ccc3c2)cc1C`, for which the activation is -0.41% (inactive).

For `CC(C)(C)n1nc(Cc2cccc3ccccc23)c(C#N)c1N`, the activation is 3.6% (inactive).

Consider `CSc1ncc(Sc2ccccc2)c(C(=O)O)n1`, for which the activation is -3.45% (inactive).

As to `Cc1ccc(-c2nnc(-c3ccc(NC(=O)c4cccs4)cc3)o2)cc1`, the activation was 198% (active).

`O=S(=O)(c1ccc(-c2ccno2)s1)N1CCCCC1`: the activation was -1.02% (inactive).

As for `Cc1c(Br)c([N+](=O)[O-])nn1C(C)C(=O)Nc1nccs1` (stereo unspecified), the activation is -1.86% (inactive).

On to `CCOC(=O)N1CCC(O)(c2cc(C)c(C)cc2C)CC1`, for which the activation was 0.36% (inactive).

As to `Cc1ccc(CSCCNC(=O)CN(c2ccc(F)cc2)S(C)(=O)=O)cc1`, the activation was -2.57% (inactive).

As for `Oc1cccc2ccc(/C=C/c3ccc(Br)s3)nc12`, the activation is 54.5% (active).

With `Cc1ccc(N2C(=O)CC(Nc3cccc4ccccc34)C2=O)cc1` (stereo unspecified), the activation was -0.83% (inactive).

`CCCc1nc2ccccc2c(=O)n1/N=C/c1ccc(O)c(O)c1`: the activation was 40.8% (active).

For `Cc1cc(C)c(C#N)c(SCC(=O)Nc2ccccc2)n1`, the activation is -0.84% (inactive).

On to `COc1ccc2sc(N(CCCN(C)C)C(=O)c3ccc(S(=O)(=O)N(C)C4CCCCC4)cc3)nc2c1`, for which the activation was 1.32% (inactive).

As for `CC(=O)C1(C)N(O)C(C)(C)C(c2cccs2)=[N+]1[O-]` (stereo unspecified), the activation was -1.47% (inactive).

Regarding `CCCCN(CC)C(=S)Nc1ccc2nc3n(c(=O)c2c1)CCCCC3`, the activation is 1.45% (inactive).

In the case of `CCCCCC(=O)Nc1ccc(C(=O)N/N=C/c2ccc([N+](=O)[O-])cc2)cc1`, the activation was 82.5% (active).

Take `CCCCC(O)(CCCC)C(=O)NN(C(=O)CCl)c1ccccc1`: the activation was -0.49% (inactive).

For the compound `COc1cc(C(=O)NCC(c2ccco2)N2CCCC2)ccc1OCc1ccccc1` (stereo unspecified), the activation is -1.2% (inactive).

`c1ccc(-c2ccnc3nc(-n4cccc4)nn23)cc1`: the activation was 0.42% (inactive).

`CC(=O)Nc1ccccc1Sc1ccc2c3c(cccc13)C(=O)N(c1ccc(C)cc1)C2=O`: the activation is 33.8% (active).

For `C=CCNC(=O)c1ccccc1NC(=O)c1ccc(Cl)c(S(=O)(=O)Nc2cccc(C)c2C)c1`, the activation was 0.62% (inactive).

With `CNC(=S)N/N=C/c1cn(Cc2ccc(C)cc2)c2ccccc12`, the activation was -0.8% (inactive).

`CCOC(=O)/C=C/c1ccc(C(F)(F)F)cc1S(=O)(=O)NC(C)(C)C`: the activation was 3.87% (inactive).

For the compound `CC(=O)N1CC(C)c2scc(C)[n+]2-c2ccccc21` (stereo unspecified), the activation is -0.83% (inactive).

Take `CCOC(=O)COn1c(=O)c(-c2ccc(OCC)cc2)[n+]([O-])c2ccccc21`: the activation was 0.06% (inactive).

Regarding `Cc1ccc(SC(CC(=O)c2ccc(C(C)(C)C)cc2)C(=O)O)cc1` (stereo unspecified), the activation is 0.27% (inactive).

For `CCCNC(=O)CCn1nc(-c2ccccc2)c2ccccc2c1=O`, the activation was 1.25% (inactive).

On to `CCC1(CC)Cc2ccccc2-c2nc(CCl)[nH]c(=O)c21`, for which the activation was 45.2% (active).

On to `CCOc1ccc(NS(=O)(=O)c2ccc(C(=O)NCC(c3ccccc3OC)N3CCCC3)cc2)cc1` (stereo unspecified), for which the activation is -3.45% (inactive).

For `CCN1N=C(c2ccccc2)CCC1=O`, the activation was 0.24% (inactive).

`CSc1ccccc1NC(=O)C(C)N1C(=O)c2ccccc2S1(=O)=O` (stereo unspecified): the activation is 0.16% (inactive).

For the compound `CCOC(=O)/C=c1\s/c(=C\c2ccc(C#N)cc2)c(=O)n1CC(=O)Nc1cccc(C)c1C`, the activation was 217% (active).

On to `CCCc1ccc(OCc2ccc(C(=O)N/N=C/c3cccc([N+](=O)[O-])c3)o2)c(OC)c1`, for which the activation was 35.5% (active).

On to `Nc1nc(COC(=O)CCC(=O)c2ccc(Cl)cc2)nc(Nc2ccccc2)n1`, for which the activation is 1.72% (inactive).

`OC(CNCC1CCCO1)Cn1c2ccc(Br)cc2c2cc(Br)ccc21` (stereo unspecified): the activation was 69.6% (active).

`COCCNC(=S)c1ccc(OC)cc1`: the activation is -1.99% (inactive).

On to `CCOc1ccccc1C(=O)NC1CC2CCCC(C1)N2Cc1ccccc1` (stereo unspecified), for which the activation is 2.18% (inactive).

Turning to `CCCC(=O)Nc1ccc(C(=O)N/N=C/c2ccc[nH]2)cc1`, the activation is -1.43% (inactive).

Regarding `COc1ccc(C(C)(C)C)cc1NC(=O)CCN1C(=O)C2CCCCC2C1=O` (stereo unspecified), the activation was 0.21% (inactive).

As for `Cc1[nH]c(=O)c(C(=O)/C=C/c2ccccc2)c2c1CCCC2`, the activation was -0.32% (inactive).

As to `CCCCCC(=O)NC(=S)NNC(=O)c1ccc([N+](=O)[O-])cc1`, the activation is 1.01% (inactive).

Consider `CC1(C)Cc2ccccc2-c2nc(CN3CCOCC3)[nH]c(=O)c21`, for which the activation was 2.37% (inactive).

On to `COc1ccc(C(=O)COC(=O)COc2ccc(C)c(C)c2)cc1`, for which the activation is 0.09% (inactive).

Take `COC(=O)c1ccc(COc2ccc(/C=N/NC(=O)C(=O)Nc3ccc(OC)cc3)cc2OC)o1`: the activation was -0.77% (inactive).

`COC(=O)C1=C(O)/C(=C/c2ccc(OCC(=O)Nc3ccccc3)cc2)N=C1C`: the activation is -5.1% (inactive).

Take `CC(=O)Nc1ccc(CC#N)cc1`: the activation is -1.91% (inactive).

In the case of `CCSc1nnc(-c2cc3c(s2)-c2ccccc2CC3)o1`, the activation is 3.74% (inactive).

`CCCOc1cccc(C(=O)Nc2nnn(CCC)n2)c1`: the activation is 0.81% (inactive).

For the compound `COc1cc(OC)c(C(=O)OC(C)C(=O)Nc2cc(C(F)(F)F)ccc2Cl)cc1OC` (stereo unspecified), the activation is 1.27% (inactive).

As to `Cc1cccc(NC(=O)CN2CCN(C(=O)C3CCN(C(=O)/C=C/c4ccccc4)CC3)CC2)c1C`, the activation was -2.16% (inactive).

On to `Cc1ccc(NC(=O)COc2ccc(/C=C3/NC(=O)NC3=O)cc2)cc1`, for which the activation is -3.85% (inactive).

On to `COC(=O)c1c(NC(=O)CN2CCN(S(=O)(=O)c3ccccc3[N+](=O)[O-])CC2)sc2c1CCC(C)C2` (stereo unspecified), for which the activation is -0.95% (inactive).

As to `O=C(C[C@H]1C/C=C\C[C@@H](NC(=O)OCC2c3ccccc3-c3ccccc32)C(=O)O[C@@H](c2ccccc2)CNC1=O)N[C@H](CO)Cc1ccccc1`, the activation was 100% (active).

Turning to `CCC1CCC/C1=N\NC(=O)c1ccc(Cl)cc1` (stereo unspecified), the activation is 2.16% (inactive).

As to `Cc1ccc(C)c(NC(=O)CN(C)C(=O)c2ccc3ncsc3c2)c1`, the activation is -1.06% (inactive).

Take `Cc1ccc(S(=O)(=O)N(CC(=O)N/N=C/c2ccc(F)cc2)c2cccc3cccnc23)cc1`: the activation was 44.4% (active).
